According to ChEMBL document CHEMBL1143798, “Pyrimido[4,5-c]quinolin-1(2H)-ones as a novel class of antimitotic agents: Synthesis and in vitro cytotoxic activity” (Eur J Med Chem, 2007):

Legend:
HT-1080 [1] = test: Cytotoxicity against human HT1080 cells by MTT assay; type: functional, cell-based
Outline: (§1)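 Cells grown in DMEM with 10% FBS and antibiotics at 37 °C, 5% CO2, seeded ~5000/well; compound in DMSO added after 24 h, 72 h exposure. MTT (1 mg/mL final, serum- and phenol-red-free DMEM) 4 h, formazan dissolved in 2-propanol, OD 550 nm (ref 690 nm). IC50 = concentration halving OD vs untreated; mean of three independent experiments with SD; doxorubicin positive control.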

HT-29 = test: Cytotoxicity against human HT29 cells by MTT assay; type: functional, cell-based; outline: as §1
MDA-MB-231 = test: Cytotoxicity against human MDA-MB-231 cells by MTT assay; type: functional, cell-based; outline: as §1
HT-1080 [2] = test: Cell cycle arrest in human HT1080 cells by accumulation at G2/M phase at 5 uM after 36 hrs; type: functional
Outline: (§2)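 HT-1080 fibrosarcoma cells exposed 36 h, then trypsinized, PBS-washed, fixed in 50% ethanol and stained with propidium iodide containing RNase; DNA content measured by flow cytometry and cell-cycle phase distribution (G0/G1, S, G2/M) determined from DNA histograms.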

HT-1080 [3] = test: Induction of apoptosis in human HT1080 cells by flow cytometer; type: functional
Outline: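 HT-1080 cells incubated 36 h, ethanol-fixed (50%) and stained with RNase-containing propidium iodide; apoptosis estimated by flow cytometry as sub-diploid peak in DNA-content histogram, expressed as percentage of total events collected.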

HT-1080 [4] = test: Cell cycle arrest in human HT1080 cells by accumulation at G0/G1 phase at 5 uM after 36 hrs; type: functional; outline: as §2
HT-1080 [5] = test: Cell cycle arrest in human HT1080 cells by accumulation at S phase at 5 uM after 36 hrs; type: functional; outline: as §2
HT-1080 [6] = test: Inhibition of tubulin polymerization in human HT1080 cells after 36 hrs by Western analysis; type: functional, cell-based
Outline: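 Cells lysed in 20 mM Tris-HCl pH 6.8, 1 mM MgCl2, 2 mM EGTA, 0.5% NP-40 with protease/phosphatase inhibitors; spun 13,000 × g 10 min to separate soluble from polymerized tubulin pellet; fractions run on 10% SDS-PAGE, anti-α-tubulin Western blot.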

Question: For `Nn1c(-c2ccc(Cl)cc2)nc2c(-c3ccc(Cl)cc3)nc3ccccc3c2c1=O`, which IC50 (HT-1080 [1]) is on record?
Answer: 6.84 µM

Question: And the IC50 (HT-29)?
Answer: 18.1 µM

Question: And the IC50 (MDA-MB-231)?
Answer: 55.3 µM

Question: What does the source list for `Nn1c(-c2ccc(Cl)cc2)nc2c(-c3ccc(Br)cc3)nc3ccc(Cl)cc3c2c1=O`?
Answer: Activity (HT-1080 [2]): 27.75%; Activity (HT-1080 [3]): 9.14%; IC50 (HT-1080 [1]): 1.84 µM; IC50 (HT-29): 2.82 µM; IC50 (MDA-MB-231): 2.89 µM; Activity (HT-1080 [4]): 49.76%; Activity (HT-1080 [5]): 22.48%

Question: How did the Activity (HT-1080 [2]) turn out when `Nn1c(-c2ccc(Cl)cc2)nc2c(-c3ccc(Cl)cc3)nc3ccc(Cl)cc3c2c1=O` was run?
Answer: 31.49%

Question: What about the Activity (HT-1080 [3]) of the same compound?
Answer: 7.62%

Question: What about the IC50 (HT-1080 [1]) of the same compound?
Answer: 1.23 µM

Question: What about the IC50 (HT-29) of the same compound?
Answer: 1.97 µM

Question: What about the IC50 (MDA-MB-231) of the same compound?
Answer: 1.82 µM

Question: What about the Activity (HT-1080 [6]) of the same compound?
Answer: Dose-dependent effect

Question: What about the Activity (HT-1080 [4]) of the same compound?
Answer: 57.25%

Question: And the Activity (HT-1080 [5])?
Answer: 11.26%

Question: For `Cc1nc2c(-c3ccc(Cl)cc3)nc3ccccc3c2c(=O)n1N`, which IC50 (HT-1080 [1]) is on record?
Answer: > 100 µM

Question: What about the IC50 (HT-29) of the same compound?
Answer: > 100 µM

Question: What about the IC50 (MDA-MB-231) of the same compound?
Answer: > 100 µM

Question: Which results are given for `Nn1c(-c2ccccc2)nc2c(-c3ccc(Cl)cc3)nc3ccccc3c2c1=O`?
Answer: IC50 (HT-1080 [1]): 23 µM; IC50 (HT-29): > 100 µM; IC50 (MDA-MB-231): > 100 µM

Question: For `Nn1c(-c2ccccc2)nc2c(-c3ccc(Cl)cc3)nc3ccc(Cl)cc3c2c1=O`, which Activity (HT-1080 [2]) is on record?
Answer: 22.46%

Question: And the Activity (HT-1080 [3])?
Answer: 2.21%

Question: What about the IC50 (HT-1080 [1]) of the same compound?
Answer: 2.9 µM

Question: And the IC50 (HT-29)?
Answer: 4.68 µM

Question: What about the IC50 (MDA-MB-231) of the same compound?
Answer: 15.8 µM

Question: And the Activity (HT-1080 [4])?
Answer: 50.68%

Question: What about the Activity (HT-1080 [5]) of the same compound?
Answer: 26.86%

Question: For `Nn1c(-c2ccc(Cl)cc2)nc2c(-c3ccc(Br)cc3)nc3ccccc3c2c1=O`, which IC50 (HT-1080 [1]) is on record?
Answer: 10.8 µM

Question: What about the IC50 (HT-29) of the same compound?
Answer: 23.2 µM

Question: What about the IC50 (MDA-MB-231) of the same compound?
Answer: 34.2 µM

Question: With `Nn1c(-c2ccccc2)nc2c(-c3ccc(Br)cc3)nc3ccccc3c2c1=O` as the compound, how does the IC50 (HT-1080 [1]) read?
Answer: 47.4 µM

Question: What about the IC50 (HT-29) of the same compound?
Answer: 89.9 µM

Question: And the IC50 (MDA-MB-231)?
Answer: > 100 µM

Question: With `Cc1nc2c(-c3ccc(Br)cc3)nc3ccccc3c2c(=O)n1N` as the compound, how does the IC50 (HT-1080 [1]) read?
Answer: 44.8 µM

Question: What about the IC50 (HT-29) of the same compound?
Answer: 77.8 µM

Question: What about the IC50 (MDA-MB-231) of the same compound?
Answer: > 100 µM

Question: What does the source list for `Cc1nc2c(-c3ccc(Cl)cc3)nc3ccc(Cl)cc3c2c(=O)n1N`?
Answer: IC50 (HT-1080 [1]): 34.3 µM; IC50 (HT-29): 52 µM; IC50 (MDA-MB-231): > 100 µM

Question: For `COc1cccc2c1C(=O)c1c(O)c3c(c(O)c1C2=O)C[C@@](O)(C(=O)CO)C[C@@H]3O[C@H]1C[C@H](N)[C@H](O)[C@H](C)O1` [DOXORUBICIN], which IC50 (HT-1080 [1]) is on record?
Answer: 0.022 µM

Question: And the IC50 (HT-29)?
Answer: 0.35 µM

Question: What about the IC50 (MDA-MB-231) of the same compound?
Answer: 0.03 µM

Question: What does the source list for `Nn1c(-c2ccccc2)nc2c(-c3ccc(Br)cc3)nc3ccc(Cl)cc3c2c1=O`?
Answer: Activity (HT-1080 [2]): 26.22%; Activity (HT-1080 [3]): 5.51%; IC50 (HT-1080 [1]): 1.48 µM; IC50 (HT-29): 2.14 µM; IC50 (MDA-MB-231): 13.7 µM; Activity (HT-1080 [4]): 45.78%; Activity (HT-1080 [5]): 28%
